High-throughput results (PubChem BioAssay)
Rows were chosen to be rich in hits. Some 5.9% of all compounds tested hit in one or more screens of this group.
Pf Dd2 growth: P. falciparum Dd2 growth inhibitors, primary screen, SYBR Green fluorescence, single dose replicates | activity change, % at 10 µM | AID 1159554, 2015 | 94,000 compounds, 2.3% hits | 72 h; active compounds read low; in the data active = activity change below about -80%; inconclusive = no clear call, values can overlap the other calls
KDM4C inh: inhibitors of GASC-1 (KDM4C) histone demethylase, primary screen, biochemical, single concentration HTS | 96,000 compounds, 0.15% hits | AID 720574, 2013 | inhibition, % at 12.5 µM | GST-KDM4C 2-372, H3K9me3 peptide, LANCE TR-FRET | Lysine-specific demethylase 4C (Homo sapiens), Q9H3R0;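 active = mean replicate inhibition above about 25%, with at least 55% of replicates also reaching it, limit read from the data, passing the limit was not always enough; inconclusive = only one of those two conditions met; inactive = neither condition met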
Target sequence (Q9H3R0 2-372 limits assumed): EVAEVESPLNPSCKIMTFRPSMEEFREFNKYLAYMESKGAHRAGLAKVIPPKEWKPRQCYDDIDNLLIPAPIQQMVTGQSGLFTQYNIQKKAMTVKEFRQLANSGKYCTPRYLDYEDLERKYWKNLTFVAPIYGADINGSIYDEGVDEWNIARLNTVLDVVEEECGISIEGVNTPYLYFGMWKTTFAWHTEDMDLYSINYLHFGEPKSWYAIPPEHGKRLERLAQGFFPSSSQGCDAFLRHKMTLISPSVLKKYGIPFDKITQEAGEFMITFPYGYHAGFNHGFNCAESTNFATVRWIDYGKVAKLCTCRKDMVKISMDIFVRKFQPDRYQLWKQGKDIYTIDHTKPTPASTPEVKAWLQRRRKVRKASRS
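reagent = H3K9me3 peptide substrate, Fe(II), 2-oxoglutarate | system = GST-tagged GASC-1 (JMJD2C) catalytic fragment, aa 2-372 | amount = enzyme final amount 10 nM | read-out = Fall in 671/618 emission ratio as inhibition | medium = HEPES buffer, pH 7.5, plus ascorbate | schedule = 30 min reaction, 60 min detection, RT | measured by = LANCE TR-FRET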
T cruzi growth-1: T. cruzi intracellular proliferation inhibitors, primary screen, cell-based, beta-gal Tulahuen parasites, NIH3T3 host, luminescence. 77,000 compounds, 5.9% hits. inhibition, % at 8.34 µM. T. cruzi beta-gal in NIH3T3, GalScreen luminescence, 90 h. AID 624255, 2012;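 active = mean inhibition above about 93%, with at least 55% of replicates each passing it, limit read from the data, passing the limit was not always enough; inconclusive = only one of those two conditions holds; inactive = neither condition holds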
IDH1 R132H inh: inhibitors of IDH1 R132H reductase, primary screen, biochemical, plate reader, single point; diaphorase/resazurin fluorescence, 60 min; inhibition, % at 10 µM; 70,000 compounds, 0.18% hits; Isocitrate dehydrogenase [NADP] cytoplasmic (Homo sapiens), O75874; AID 624101, 2012; in the data active = inhibition above about 34%; inconclusive = no clear call, values can overlap the other calls; inactive = below about 11%
Target sequence (O75874 whole entry R132H): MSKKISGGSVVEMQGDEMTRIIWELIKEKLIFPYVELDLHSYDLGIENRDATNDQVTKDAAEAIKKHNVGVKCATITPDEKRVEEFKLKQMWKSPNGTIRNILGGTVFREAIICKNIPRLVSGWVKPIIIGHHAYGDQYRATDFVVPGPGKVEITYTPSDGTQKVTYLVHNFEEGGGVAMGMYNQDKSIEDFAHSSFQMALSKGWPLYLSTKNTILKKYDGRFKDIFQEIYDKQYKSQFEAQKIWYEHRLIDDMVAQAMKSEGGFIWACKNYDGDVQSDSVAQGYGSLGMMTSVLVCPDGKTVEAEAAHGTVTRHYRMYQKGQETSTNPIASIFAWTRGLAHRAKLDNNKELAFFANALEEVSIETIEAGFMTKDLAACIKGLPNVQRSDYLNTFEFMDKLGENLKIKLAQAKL
T cruzi growth-2: T. cruzi intracellular proliferation inhibitors, confirmation, cell-based, NIH3T3 host, beta-gal parasite, luminescence, cherry-pick. shares compounds with T cruzi growth-1. T. cruzi beta-gal in NIH3T3, GalScreen luminescence, 90 h. inhibition, % at 8.35 µM. 5,600 compounds, 72% hits. AID 651739, 2012;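 active = mean replicate inhibition above about 95% and at least 55% of replicates individually reaching it, limit read from the data; inconclusive = only one of the two criteria is met; inactive = neither criterion is met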
T cruzi growth-3: inhibitors of intracellular T. cruzi replication, confirmation, NIH3T3 host cells, beta-gal parasites, cherry-pick, set 2; shares compounds with T cruzi growth-1; T. cruzi beta-gal in NIH3T3, GalScreen luminescence, 90 h; inhibition, % at 2.09 µM; 5,600 compounds, 21% hits; AID 651740, 2012;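 active = mean inhibition above about 95%, with at least 55% of replicates also reaching it, limit read from the data; inconclusive = meets just one of the two conditions; inactive = meets neither condition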
3T3 cytotox: cytotoxicity in mouse NIH/3T3 fibroblasts, confirmation, cytotoxicity control for T. cruzi proliferation inhibitor project, cell-based, cherry-pick, single point; shares compounds with T cruzi growth-1; NIH/3T3 viability, CellTiter-Glo ATP luminescence, 90 h; AID 651742, 2012; 5,600 compounds, 14% hits; cytotoxicity (signal decrease), % at 8.35 µM;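 active = mean signal decrease across replicates above about 35% based on untreated-well scatter, with enough replicates individually passing, limit read from the data; inconclusive = no rule stated though some were filed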
NIH3T3 tox 2: NIH/3T3 fibroblast cytotoxicity, confirmation, cytotoxicity control, cell-based, cherry-pick, single point, set 2. NIH/3T3 viability, CellTiter-Glo ATP luminescence, 90 h. 5,600 compounds, 56% hits. shares compounds with T cruzi growth-1. inhibition, % at 24.9 µM. AID 651744, 2012;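 active = mean loss of cell viability signal at or above a set limit, and enough replicates individually reaching it; inconclusive = meets only the mean limit or only the replicate share; inactive = meets neither condition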
Large screens that a line does not name were inactive (follow-up assays come after a bar, where shown).

C[C@H](CO)N1C[C@H](C)[C@H](CN(C)C(=O)c2ccccc2)Oc2cc(/C=C/c3ccccc3)ccc2S1(=O)=O	T cruzi growth-1 127 (no result: KDM4C inh) | T cruzi growth-2 101 | T cruzi growth-3 inactive | 3T3 cytotox inactive | NIH3T3 tox 2 inactive
C[C@@H]1CN([C@H](C)CO)C(=O)c2cc(NC(=O)c3ccccc3)ccc2O[C@@H](C)CCCCO[C@H]1CN(C)Cc1ccccc1	T cruzi growth-1 103 (no result: IDH1 R132H inh) | T cruzi growth-2 113 | T cruzi growth-3 inactive | 3T3 cytotox inactive | NIH3T3 tox 2 89
C[C@H]1CN([C@@H](C)CO)C(=O)c2cc(/C=C/c3ccccc3)cnc2O[C@@H]1CN(C)Cc1ccc2c(c1)OCO2	T cruzi growth-1 118.0 | T cruzi growth-2 108.2 | T cruzi growth-3 inactive | 3T3 cytotox inactive | NIH3T3 tox 2 102.5
CC1(C)CC(=O)C=C(NCC2CCN(C(=S)Nc3ccccc3)CC2)C1	none (no result: Pf Dd2 growth, KDM4C inh, T cruzi growth-1)
CC(C)CC#Cc1ccc2c(c1)O[C@@H](CN(C)C(=O)c1ccccc1F)[C@@H](C)CN([C@H](C)CO)S2(=O)=O	T cruzi growth-1 99.5 | T cruzi growth-2 inactive | T cruzi growth-3 inactive | 3T3 cytotox inactive | NIH3T3 tox 2 102.7
CCCC#Cc1ccc([C@H]2[C@@H](CO)N3CCCCN(Cc4cccnc4)C[C@@H]23)cc1	T cruzi growth-1 110 (no result: IDH1 R132H inh) | T cruzi growth-2 101 | T cruzi growth-3 inactive | 3T3 cytotox 43 | NIH3T3 tox 2 78
C[C@H](CO)N1C[C@H](C)[C@@H](CN(C)C(=O)Nc2cc(F)ccc2F)Oc2cc(-c3ccc(C#N)cc3)ccc2S1(=O)=O	T cruzi growth-1 117.8 (no result: IDH1 R132H inh) | T cruzi growth-2 101.3 | T cruzi growth-3 inactive | 3T3 cytotox 46.2 | NIH3T3 tox 2 82.8
C[C@H]1CN([C@@H](C)CO)C(=O)c2cccc(NC(=O)CCCCCC(=O)Nc3ccccc3N)c2O[C@@H]1CN(C)S(=O)(=O)c1ccc(Cl)cc1	Pf Dd2 growth inconclusive, T cruzi growth-1 105.9 | T cruzi growth-2 104.5 | T cruzi growth-3 inactive | 3T3 cytotox inactive | NIH3T3 tox 2 inactive
C[C@@H]1CN([C@H](C)CO)C(=O)Cc2cc(NC(=O)CCCCCC(=O)Nc3ccccc3N)ccc2O[C@@H]1CN(C)C(=O)Nc1cccc2ccccc12	none (no result: Pf Dd2 growth, KDM4C inh, T cruzi growth-1)
C[C@@H]1CN([C@H](C)CO)C(=O)c2cc(NC(=O)Nc3ccc(C(F)(F)F)cc3)ccc2O[C@@H](C)CCCCO[C@H]1CN(C)C(=O)C1CCCCC1	T cruzi growth-1 121.7 (no result: IDH1 R132H inh) | T cruzi growth-2 102.1 | T cruzi growth-3 116.7 | 3T3 cytotox inactive | NIH3T3 tox 2 47.0
O=C(C[C@H]1CC[C@H]2[C@@H](COC[C@@H](O)CN2S(=O)(=O)c2cccc(Cl)c2)O1)Nc1ccccc1	none (no result: IDH1 R132H inh)
C[C@@H]1CN([C@H](C)CO)S(=O)(=O)c2ccc(-c3ccccc3F)cc2O[C@H]1CN(C)Cc1ccncc1	T cruzi growth-1 116 | T cruzi growth-2 99 | T cruzi growth-3 105 | 3T3 cytotox 92 | NIH3T3 tox 2 103
CCCN(C)C[C@H]1Oc2cc(C#Cc3cccc(F)c3)ccc2S(=O)(=O)N([C@H](C)CO)C[C@H]1C	none (no result: Pf Dd2 growth)
COc1ccc(N(CC(=O)Nc2ccccc2-c2ccccc2)S(C)(=O)=O)cc1	none (no result: Pf Dd2 growth, KDM4C inh, T cruzi growth-1)
Cc1ccc(S(=O)(=O)Nc2ccc3c(c2)CC(=O)N([C@@H](C)CO)C[C@@H](C)[C@@H](CN(C)Cc2ccc4c(c2)OCO4)O3)cc1	none
OC[C@@H]1[C@H](c2ccc(-c3cccc(F)c3)cc2)[C@H]2CN(CCC(F)(F)F)CCCCN12	T cruzi growth-1 107.5 (no result: IDH1 R132H inh) | T cruzi growth-2 99.4 | T cruzi growth-3 inactive | 3T3 cytotox inactive | NIH3T3 tox 2 104.3
COc1ccc(-c2ccc3c(c2)[C@@H]2[C@@H](CCN2C(=O)c2ccncc2)[C@@H](CO)N3C)cc1	T cruzi growth-1 97.8 (no result: IDH1 R132H inh) | T cruzi growth-2 101.4 | T cruzi growth-3 inactive | 3T3 cytotox inactive | NIH3T3 tox 2 inactive
COc1cccc(-c2ccc3c(c2)[C@@H]2[C@@H](CCN2C(=O)C2CCC2)[C@H](CO)N3)c1	none (no result: IDH1 R132H inh)
Cc1ccc(S(=O)(=O)N(C)C[C@@H]2Oc3cc(C#Cc4ccccc4)ccc3S(=O)(=O)N([C@H](C)CO)C[C@@H]2C)cc1	none (no result: T cruzi growth-1)
Cn1c(SCC(=O)Nc2ccc(Cl)cc2)nnc1-c1ccc(Cl)c(Cl)c1	none (no result: Pf Dd2 growth, KDM4C inh, T cruzi growth-1)
O=C(NCCCN1CCCC1=O)c1cc(-c2cccnc2)nc2ccc(Br)cc12	none (no result: Pf Dd2 growth, KDM4C inh, T cruzi growth-1)
N#C[C@@H]1[C@@H](c2ccc(-c3cccc(F)c3)cc2)[C@H](CO)N1C(=O)NC1CCCC1	T cruzi growth-1 97.3 (no result: IDH1 R132H inh) | T cruzi growth-2 104.8 | T cruzi growth-3 inactive | 3T3 cytotox inactive | NIH3T3 tox 2 38.1
C[C@H]1CN([C@@H](C)CO)C(=O)c2cccc(N(C)C)c2O[C@H]1CN(C)Cc1ccc(C(F)(F)F)cc1	none
C[C@H]1CN([C@@H](C)CO)S(=O)(=O)c2ccc(C3=CCCCC3)cc2O[C@H]1CN(C)Cc1ccncc1	T cruzi growth-1 114 (no result: IDH1 R132H inh) | T cruzi growth-2 inactive | T cruzi growth-3 inactive | 3T3 cytotox 51 | NIH3T3 tox 2 66
O=C(C[C@@H]1CC[C@@H]2[C@H](COC[C@H](O)CN2Cc2ccc(Oc3ccccc3)cc2)O1)Nc1nccs1	T cruzi growth-1 133.1 (no result: IDH1 R132H inh) | T cruzi growth-2 100.4 | T cruzi growth-3 inactive | 3T3 cytotox inactive | NIH3T3 tox 2 inactive
C/C=C/c1cnc2c(c1)C(=O)N([C@H](C)CO)C[C@H](C)[C@H](CN(C)Cc1ccccc1F)O2	none (no result: T cruzi growth-1)
Cc1cc(C)n2c(Nc3cccc(C(F)(F)F)c3)c(-c3ccc(O)cc3)nc2n1	none (no result: Pf Dd2 growth, KDM4C inh, T cruzi growth-1)
N#C[C@@H]1[C@@H](c2ccc(-c3cccc(F)c3)cc2)[C@H](CO)N1C(=O)c1cccnc1	none (no result: IDH1 R132H inh)
